Arr AP2 block – inhibitors of human beta-arrestin and AP2 interaction; AID 504490; FITC-arrestin peptide / GST-AP2 beads, flow cytometry; AP2 beta2 appendage carries R879A mutation; 340,000 tested, 0.31% active; inhibition, % at 10 µM;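 active = inhibition above a set limit, near 3 SD of compounds lacking own fluorescence, cut at about 54% in these data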
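Material – AP2 appendage R879A on GSH beads · Buffer or medium – PBS with 0.05% Tween 20 and 0.1% BSA · Probe or stimulus – fluorescein-tagged arrestin peptide at 50 nM final · Incubation – compound with beads 12 min RT, then probe 1 h RT · Detection – high-throughput flow cytometry of beads, ex 488, em 535 nm · Evaluation – percent response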
iPSC survival up – enhancers of human iPSC single-cell survival; hiPSC single-cell survival, ATPlite luminescence; 100% = ROCK inhibitor wells, 0% = DMSO; survival enhancement, % at 20 µM; 360,000 tested, 0.044% active; AID 602274; in the data active = survival enhancement above about 18%;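 also: cells exposed to compounds for 16 hours before the ATP read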
ABCB6 inh MLPCN – inhibitors of human ABC transporter ABCB6 | Q9NP58 | fluorescence ratio to DMSO, % at 10 µM | 360,000 tested, 0.19% active | K562-ABCB6 porphyrin accumulation, flow cytometry, 1 h; hits give low values;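 active = fluorescence ratio to DMSO below 75%, the collection mean minus 3 SD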;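 also: signal is porphyrin accumulated inside mitochondria; lower ratio means ABCB6 inhibition with less porphyrin fluorescence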
PG9 binder – small molecules binding HIV-1 gp120 antibody PG9; 360,000 tested, 0.43% active; inhibition, % at 6.7 µM; TR-FRET gp120-PG9 antibody binding; in the data active = inhibition above about 8.5%
PG9 bind confirm – confirmation of small molecules binding HIV-1 gp120 antibody PG9; shares compounds with PG9 binder; TR-FRET PG9 antibody binding, biochemical; inhibition, % at 6.7 µM; 1,500 tested, 90% active; AID 651571; in the data active = inhibition above about 9%
PGV04 Ab binding – PGV04 control antibody binding, counter-screen | 1,500 tested, 95% active | TR-FRET PGV04 antibody-gp120 binding, biochemical | AID 651604 | shares compounds with PG9 binder | inhibition, % at 6.7 µM; in the data active = inhibition above about 9.5%
Hits are given with their value; 0 = inactive; - = no result given; ! = not active in a repeat. Most compounds without a hit are left out; they make up all but 0.89% or so of the library.

SMILES	Arr AP2 block	iPSC survival up	ABCB6 inh MLPCN	PG9 binder	PG9 bind confirm	PGV04 Ab binding
O=C(C1=C(O)C(=O)N(CCCn2ccnc2)C1c1ccccc1)c1ccco1 (stereo not given)	0	0	0	-	-	-
CC1(C)Oc2ccc3ccc(=O)oc3c2C(N2CCCCC2)C1O (stereo not given)	0	0	0	11	0	9.2
CC(=O)c1cccc(-c2ccnc3c2CC(C(=O)Nc2cccnc2)O3)c1 (stereo not given)	-	0	0	0	-	-
CCN(CC)C(=O)CSc1nc(N)c(C#N)c(-c2cccs2)c1C#N	0	0	0	44.1	17.9	29.7
COc1ccccc1-c1nnc(Nc2nc3c(OC)cccc3s2)o1	0	0	0	10.7	22.6	25.6
CC1(C(=O)NS(=O)(=O)c2ccc(Cl)cc2)CCN1C(=O)C1(c2ccccc2)CCCC1 (stereo not given)	-	0	0	0	-	-
C#CCNC(=O)C[C@H]1C[C@@]2(C(=O)OC)C(=C[C@H](C(C)(C)C)O[C@@H]2C)N(Cc2ccc3c(c2)OCO3)C1=O	-	-	-	0	-	-
COC(=O)[C@]12C[C@H](CC(=O)NCCC(C)C)C(=O)N(Cc3ccc4c(c3)OCO4)C1=C[C@H](C(C)(C)C)O[C@@H]2C	-	-	-	0	-	-
Cc1cc2sc(C(=O)O)c(C)c2s1	0	0	0	16	21	28
O=C(CCc1ccccc1)Nc1nc2ccc(S(=O)(=O)N3CCOCC3)cc2s1	0	0	0	11.7	21.8	31.2
O=C(CSc1ncnc2c1oc1ccccc12)Nc1cccc(Cl)c1	0	0	0	81	81	94
O=C(Nc1cccc(Cl)c1Cl)C1CCN(c2ncccn2)CC1	0	0	0	9.2	12.7	13.7
COC(=O)Cc1nnn2c1[C@@H](C)[C@@H](c1ccccc1Br)OC[C@H](C)C2	-	-	-	0	-	-
COCCCNC(=O)[C@@H](Cc1ccccc1)NC(=O)[C@H]1O[C@@H](n2ccc(=O)[nH]c2=O)[C@H](O)[C@@H]1O	-	-	-	0	-	-
CC(=O)Nc1ccc(S(=O)(=O)NC(C)CCc2ccccc2)cc1 (stereo not given)	0	0	0	0	-	-
COC(=O)c1nn(-c2cccc(C)c2)c2nnc(Cc3ccc(C)cc3)c(=O)n12	0	0	0	0	-	-
FC(F)(F)c1nc(=S)c2ccccc2[nH]1	0	0	0	17.3	10.7	9.9
CCCCC1=CC2=C(c3ccco3)C(=O)C(C)(OC(=O)c3ccc(OC)cc3)C(=O)C2=CN1CC(C)C (stereo not given)	0	0	0	37	-	-
O=C(COC(=O)c1ccccc1-n1cnnn1)c1ccc(Br)cc1	0	0	0	10.3	10.7	16.2
Cc1ccc(C(=O)CSc2nc3cc(S(=O)(=O)N4CCOCC4)ccc3o2)cc1	0	0	0	0	-	-
COc1cccc2sc(Nc3nnc(-c4ccccc4Cl)o3)nc12	0	0	0	0	-	-
CCC(/C=C1\Sc2ccc(OC)cc2N1CC)=C\c1sc2ccc(OC)cc2[n+]1CCCS(=O)(=O)[O-]	0	0	0	0	-	-
COC(=O)c1ccc(C2/C(=C(\O)c3ccc(OC)c(C)c3)C(=O)C(=O)N2c2cc(C)on2)cc1 (stereo not given)	0	0	0	8.7	13.5	19.2
COc1ccccc1C(=O)Nc1nc2ccc(S(C)(=O)=O)cc2s1	0	0	0	19	27	37
CCN(C(=O)CCc1cn(CC)c2ccccc12)c1ccc(Oc2cccnc2)cc1	-	-	-	0	-	-
SMILES	Arr AP2 block	iPSC survival up	ABCB6 inh MLPCN	PG9 binder	PG9 bind confirm	PGV04 Ab binding
O=C(C1=C(O)C(=O)N(Cc2ccco2)C1c1cccnc1)c1cc2ccccc2o1 (stereo not given)	0	0	0	15.3	30.8	46.2
COC(=O)c1cc2c(c3c4ccccc4n(S(C)(=O)=O)c13)C(=O)N(Cc1ccccc1)C2	-	-	-	0	-	-
Cc1onc(-c2c(F)cccc2Cl)c1C(=O)Nc1nccs1	0	0	0	0	-	-
Cc1cc(C)nc(NS(=O)(=O)c2ccc(NC(=O)CSc3nc(-c4ccccc4)c(C#N)c(=O)[nH]3)cc2)n1	0	0	0	36	44	58
O=C(NCCCC1CCCC1)C1CCC(=O)N(Cc2cccc(F)c2)C1 (stereo not given)	0	0	0	0	-	-
CCc1nonc1NC(=O)c1oc2cc(Br)ccc2c1C	0	0	0	18	20	38
O=C(Nc1cccnc1)c1cc(-c2ccc3c(c2)OCO3)on1	0	0	0	12.1	10.2	22.1
COc1cc(=O)oc(C=O)c1C	-	-	-	0	-	-

Compound activity as filed in PubChem.
